In ChEMBL document CHEMBL4316629, “Discovery of 1,3-diphenyl-1H-pyrazole derivatives containing rhodanine-3-alkanoic acid groups as potential PTP1B inhibitors” (Bioorg Med Chem Lett, 2019):
pIC50, pKi: −log10 of the molar value. One block for each molecule: values may come before it. Calls of active or inactive are those of the source. No cut-off for these calls is given here.

Assays:
[1] = biological target: T1, Tyrosine-protein phosphatase non-receptor type 1 (Homo sapiens, UniProt P18031); assay: Inhibition of PTP1B (unknown origin) using pNPP as substrate
T1 sequence (P18031 whole entry): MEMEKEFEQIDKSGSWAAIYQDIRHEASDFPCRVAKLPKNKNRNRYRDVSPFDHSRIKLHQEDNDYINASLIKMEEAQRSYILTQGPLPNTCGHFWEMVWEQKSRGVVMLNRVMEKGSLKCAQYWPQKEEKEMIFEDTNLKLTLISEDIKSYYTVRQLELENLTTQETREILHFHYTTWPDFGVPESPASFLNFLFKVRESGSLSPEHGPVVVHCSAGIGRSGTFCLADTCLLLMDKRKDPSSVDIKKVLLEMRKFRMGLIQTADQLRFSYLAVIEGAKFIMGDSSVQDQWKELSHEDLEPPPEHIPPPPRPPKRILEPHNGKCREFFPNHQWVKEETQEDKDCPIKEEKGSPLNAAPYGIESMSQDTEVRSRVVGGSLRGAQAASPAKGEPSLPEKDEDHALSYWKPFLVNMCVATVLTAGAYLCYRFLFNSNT

Homo sapiens = species on record: Homo sapiens; assay: Selectivity index, ratio of IC50 for inhibition of TCPTP (unknown origin) using pNPP as substrate to IC50 for inhibition of PTP1B (unknown origin) using pNPP as substrate
Summary of the method: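 Both TCPTP and PTP1B IC50 values were measured by the same pNPP hydrolysis assay, derived by regression from triplicate dose-response data. The index is the TCPTP IC50 divided by the PTP1B IC50.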

[2] = biological target: T2, Tyrosine-protein phosphatase non-receptor type 2 (Homo sapiens, UniProt P17706); assay: Inhibition of TCPTP (unknown origin) using pNPP as substrate
T2 sequence (P17706 whole entry): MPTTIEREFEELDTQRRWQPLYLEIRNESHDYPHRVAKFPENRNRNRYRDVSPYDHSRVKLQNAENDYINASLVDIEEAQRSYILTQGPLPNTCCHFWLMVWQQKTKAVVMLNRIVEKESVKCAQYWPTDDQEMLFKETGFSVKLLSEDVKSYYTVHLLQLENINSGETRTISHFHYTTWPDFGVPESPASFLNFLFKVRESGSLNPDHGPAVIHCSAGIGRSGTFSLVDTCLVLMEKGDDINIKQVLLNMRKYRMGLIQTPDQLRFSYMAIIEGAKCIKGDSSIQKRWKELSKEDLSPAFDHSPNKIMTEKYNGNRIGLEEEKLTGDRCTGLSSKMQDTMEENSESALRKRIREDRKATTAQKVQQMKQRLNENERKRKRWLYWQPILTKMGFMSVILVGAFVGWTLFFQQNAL

[3] = biological target: T3, M-phase inducer phosphatase 2 (Homo sapiens, UniProt P30305); assay: Inhibition of CDC25B (unknown origin) using pNPP as substrate
T3 sequence (P30305 whole entry): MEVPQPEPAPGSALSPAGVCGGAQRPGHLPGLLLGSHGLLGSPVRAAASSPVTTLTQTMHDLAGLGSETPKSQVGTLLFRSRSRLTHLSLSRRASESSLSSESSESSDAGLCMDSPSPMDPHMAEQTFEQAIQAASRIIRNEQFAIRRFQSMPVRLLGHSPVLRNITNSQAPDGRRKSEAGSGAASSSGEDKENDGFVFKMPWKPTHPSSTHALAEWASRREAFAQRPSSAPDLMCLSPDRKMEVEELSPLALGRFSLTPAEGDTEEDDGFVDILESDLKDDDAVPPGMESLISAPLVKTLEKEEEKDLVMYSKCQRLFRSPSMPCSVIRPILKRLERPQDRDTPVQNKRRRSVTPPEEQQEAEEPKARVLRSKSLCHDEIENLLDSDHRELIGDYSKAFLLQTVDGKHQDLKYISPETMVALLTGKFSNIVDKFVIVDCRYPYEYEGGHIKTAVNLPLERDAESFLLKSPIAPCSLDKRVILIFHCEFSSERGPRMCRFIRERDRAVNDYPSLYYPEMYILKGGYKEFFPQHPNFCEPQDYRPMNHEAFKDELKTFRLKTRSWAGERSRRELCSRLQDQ
Summary of the method: (§1)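 Same pNPP-substrate phosphatase assay as for PTP1B, applied for selectivity. Compounds were first screened at 20 μg/mL, then tested over a dose range. IC50 was obtained by regression analysis and reported as mean ± SD of three replications. Oleanolic acid served as the positive control.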

[4] = biological target: Receptor-type tyrosine-protein phosphatase F (Homo sapiens) (UniProt P10586); assay: Inhibition of LAR (unknown origin) at 20 ug/ml using pNPP as substrate
Summary of the method: (§2)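 Single-point screen at 20 µg/mL of compound against each phosphatase (LAR, SHP-1, SHP-2), with pNPP hydrolysis as the read-out.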

[5] = biological target: T4, Tyrosine-protein phosphatase non-receptor type 6 (Homo sapiens, UniProt P29350); assay: Inhibition of SHP1 (unknown origin) at 20 ug/ml using pNPP as substrate; summary of the method: as §2
[6] = biological target: T5, Tyrosine-protein phosphatase non-receptor type 11 (Homo sapiens) (UniProt Q06124); assay: Inhibition of SHP2 (unknown origin) at 20 ug/ml using pNPP as substrate; summary of the method: as §2
T5 sequence (whole entry): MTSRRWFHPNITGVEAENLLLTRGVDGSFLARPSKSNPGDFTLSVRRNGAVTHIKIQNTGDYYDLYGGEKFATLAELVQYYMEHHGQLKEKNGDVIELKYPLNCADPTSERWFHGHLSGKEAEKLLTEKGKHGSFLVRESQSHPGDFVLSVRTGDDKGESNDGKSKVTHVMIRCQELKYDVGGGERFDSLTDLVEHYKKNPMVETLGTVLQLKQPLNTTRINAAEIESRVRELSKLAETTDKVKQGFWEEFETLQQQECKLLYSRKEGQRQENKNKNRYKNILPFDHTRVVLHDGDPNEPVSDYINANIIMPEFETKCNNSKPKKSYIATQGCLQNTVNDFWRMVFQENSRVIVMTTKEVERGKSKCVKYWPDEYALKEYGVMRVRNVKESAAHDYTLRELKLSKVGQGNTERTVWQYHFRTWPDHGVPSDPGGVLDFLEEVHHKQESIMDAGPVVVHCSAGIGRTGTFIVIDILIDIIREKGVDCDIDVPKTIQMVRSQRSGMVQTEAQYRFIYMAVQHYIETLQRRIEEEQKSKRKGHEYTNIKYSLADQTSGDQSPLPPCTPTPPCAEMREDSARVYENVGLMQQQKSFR

[7] = biological target: T6, Tyrosine-protein phosphatase non-receptor type 1 (Homo sapiens) (UniProt P18031); assay: Time dependent inhibition of PTP1B (unknown origin) using pNPP as substrate
T6 sequence (whole entry): T1 sequence (P18031 whole entry)

[8] = biological target: T1, Tyrosine-protein phosphatase non-receptor type 1; assay: Competitive type inhibition of PTP1B (unknown origin) using pNPP as substrate by Lineweaver-Burk plot analysis
[9] = biological target: T4, Tyrosine-protein phosphatase non-receptor type 6; assay: Inhibition of SHP1 (unknown origin) using pNPP as substrate; summary of the method: as §1
[10] = biological target: T7, Tyrosine-protein phosphatase non-receptor type 11 (Homo sapiens, UniProt Q06124); assay: Inhibition of SHP2 (unknown origin) using pNPP as substrate; summary of the method: as §1
T7 sequence (Q06124 whole entry): T5 sequence (whole entry)

[11] = biological target: T6, Tyrosine-protein phosphatase non-receptor type 1 (Homo sapiens); assay: Potency index, ratio of IC50 for oleanolic acid to IC50 for test compound for inhibition of PTP1B (unknown origin) using pNPP as substrate
Summary of the method: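 Both IC50 values come from dose-response inhibition of PTP1B with pNPP as substrate, fitted by regression (mean ± SD, n = 3). The ratio divides the IC50 of the reference PTP1B inhibitor by that of the test compound.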

Receptor-type tyrosine-protein phosphatase F (Homo sapiens), sequence (P10586 whole entry): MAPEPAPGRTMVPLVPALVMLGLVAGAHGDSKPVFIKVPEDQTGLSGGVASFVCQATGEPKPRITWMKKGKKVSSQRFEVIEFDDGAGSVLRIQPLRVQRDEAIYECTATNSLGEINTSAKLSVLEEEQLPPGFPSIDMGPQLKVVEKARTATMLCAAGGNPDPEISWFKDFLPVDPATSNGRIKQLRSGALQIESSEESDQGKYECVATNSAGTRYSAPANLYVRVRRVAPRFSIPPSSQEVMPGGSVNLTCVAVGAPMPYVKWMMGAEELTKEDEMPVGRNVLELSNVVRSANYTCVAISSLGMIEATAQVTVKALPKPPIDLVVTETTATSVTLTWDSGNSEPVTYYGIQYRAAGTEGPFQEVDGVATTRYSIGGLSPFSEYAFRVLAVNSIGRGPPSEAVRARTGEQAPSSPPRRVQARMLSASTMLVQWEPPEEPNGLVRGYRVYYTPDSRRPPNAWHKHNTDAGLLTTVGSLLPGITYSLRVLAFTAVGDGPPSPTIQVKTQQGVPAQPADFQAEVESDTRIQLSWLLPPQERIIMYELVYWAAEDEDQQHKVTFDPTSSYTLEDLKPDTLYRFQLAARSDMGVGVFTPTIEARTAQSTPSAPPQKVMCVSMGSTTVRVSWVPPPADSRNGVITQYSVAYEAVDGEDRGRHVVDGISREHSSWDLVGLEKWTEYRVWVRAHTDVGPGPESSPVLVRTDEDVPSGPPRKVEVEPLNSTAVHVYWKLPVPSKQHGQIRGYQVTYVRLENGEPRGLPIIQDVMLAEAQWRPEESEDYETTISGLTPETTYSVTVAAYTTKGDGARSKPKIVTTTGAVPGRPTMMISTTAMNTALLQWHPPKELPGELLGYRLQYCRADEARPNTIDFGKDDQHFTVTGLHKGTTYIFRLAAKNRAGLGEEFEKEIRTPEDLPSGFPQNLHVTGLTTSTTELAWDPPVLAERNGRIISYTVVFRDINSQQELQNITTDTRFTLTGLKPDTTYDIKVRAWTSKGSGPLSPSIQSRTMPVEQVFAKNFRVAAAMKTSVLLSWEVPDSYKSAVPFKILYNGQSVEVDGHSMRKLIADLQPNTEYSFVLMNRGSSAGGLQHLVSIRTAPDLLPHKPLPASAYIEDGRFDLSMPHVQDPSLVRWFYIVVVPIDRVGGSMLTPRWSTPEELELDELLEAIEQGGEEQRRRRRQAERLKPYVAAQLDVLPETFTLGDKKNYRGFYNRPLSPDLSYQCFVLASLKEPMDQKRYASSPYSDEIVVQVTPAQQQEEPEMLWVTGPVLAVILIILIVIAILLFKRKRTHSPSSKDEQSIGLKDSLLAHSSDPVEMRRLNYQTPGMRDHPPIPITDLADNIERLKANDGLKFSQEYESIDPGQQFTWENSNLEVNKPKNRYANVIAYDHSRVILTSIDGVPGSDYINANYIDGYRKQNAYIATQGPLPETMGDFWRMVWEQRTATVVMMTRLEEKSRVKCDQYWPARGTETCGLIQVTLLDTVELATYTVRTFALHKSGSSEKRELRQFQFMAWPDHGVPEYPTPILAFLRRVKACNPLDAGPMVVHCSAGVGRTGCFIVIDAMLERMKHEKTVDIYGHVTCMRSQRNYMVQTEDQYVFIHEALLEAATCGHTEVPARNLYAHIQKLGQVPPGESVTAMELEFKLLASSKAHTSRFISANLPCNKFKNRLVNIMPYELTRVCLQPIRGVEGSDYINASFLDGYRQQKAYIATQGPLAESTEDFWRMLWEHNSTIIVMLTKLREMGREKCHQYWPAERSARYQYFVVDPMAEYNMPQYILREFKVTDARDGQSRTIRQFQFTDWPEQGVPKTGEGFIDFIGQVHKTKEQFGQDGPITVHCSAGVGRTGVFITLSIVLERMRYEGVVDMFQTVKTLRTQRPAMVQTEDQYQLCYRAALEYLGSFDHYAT
T4 sequence (P29350 whole entry): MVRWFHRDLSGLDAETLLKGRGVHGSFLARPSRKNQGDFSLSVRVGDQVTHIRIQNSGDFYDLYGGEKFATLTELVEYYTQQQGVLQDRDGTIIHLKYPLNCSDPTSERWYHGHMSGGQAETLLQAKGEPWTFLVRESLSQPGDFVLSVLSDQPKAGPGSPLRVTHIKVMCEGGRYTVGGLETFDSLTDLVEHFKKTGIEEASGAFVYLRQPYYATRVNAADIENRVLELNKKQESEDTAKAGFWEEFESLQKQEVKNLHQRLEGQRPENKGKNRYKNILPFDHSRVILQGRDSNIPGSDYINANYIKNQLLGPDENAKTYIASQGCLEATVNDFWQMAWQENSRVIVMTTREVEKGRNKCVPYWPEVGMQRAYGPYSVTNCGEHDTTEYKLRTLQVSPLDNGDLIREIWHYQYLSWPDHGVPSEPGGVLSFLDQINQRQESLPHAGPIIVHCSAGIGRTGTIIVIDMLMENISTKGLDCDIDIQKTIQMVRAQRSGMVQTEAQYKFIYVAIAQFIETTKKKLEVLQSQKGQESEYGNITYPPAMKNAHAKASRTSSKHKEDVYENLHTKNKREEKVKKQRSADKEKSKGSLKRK

- pIC50 [1]: 5.31
Compound: O=C(O)[C@@H](Cc1ccccc1)N1C(=O)/C(=C/c2cn(-c3ccccc3)nc2-c2ccccc2Cl)SC1=S

- pIC50 [1]: 5.66
Compound: O=C(O)CCCCN1C(=O)/C(=C/c2cn(-c3ccccc3)nc2-c2ccc(Cl)cc2)SC1=S

- pIC50 [1]: 5.20
Compound: COc1ccccc1-c1nn(-c2ccccc2)cc1/C=C1\SC(=S)N([C@H](Cc2ccccc2)C(=O)O)C1=O

- pIC50 [1]: 5.56
Compound: O=C(O)[C@@H](Cc1ccccc1)N1C(=O)/C(=C/c2cn(-c3ccccc3)nc2-c2cccc(Br)c2)SC1=S

- pIC50 [1]: 5.35
Compound: O=C(O)[C@@H](Cc1ccccc1)N1C(=O)/C(=C/c2cn(-c3ccccc3)nc2-c2ccc(Br)cc2)SC1=S

- pIC50 [1]: 5.31
Compound: COc1cccc(-c2nn(-c3ccccc3)cc2/C=C2\SC(=S)N([C@H](Cc3ccccc3)C(=O)O)C2=O)c1

- pIC50 [1]: 5.10
- Ratio IC50 (Homo sapiens): 2 to 9
- pIC50 [2]: 4.85
- pIC50 [3]: 4.77
- inhibition [4]: inactive
- inhibition [5]: inactive
- inhibition [6]: inactive
Compound: O=C(O)CCN1C(=O)/C(=C/c2cn(-c3ccccc3)nc2-c2ccc(Cl)cc2Cl)SC1=S

- pIC50 [1]: 5.64
Compound: O=C(O)CCCN1C(=O)/C(=C/c2cn(-c3ccccc3)nc2-c2ccc(Cl)cc2)SC1=S

- pIC50 [1]: 5.74
- Ratio IC50 (Homo sapiens): 2 to 9
- TDI [7]: inactive
- pKi [8]: 6.15
- pIC50 [2]: 5.34
- pIC50 [3]: 5.21
- inhibition [4]: inactive
- inhibition [5]: inactive
- inhibition [6]: inactive
Compound: O=C(O)[C@@H](Cc1ccccc1)N1C(=O)/C(=C/c2cn(-c3ccccc3)nc2-c2ccc3ccccc3c2)SC1=S

- pIC50 [1]: 5.32
- Ratio IC50 (Homo sapiens): 2 to 9
- pIC50 [2]: 5.10
- pIC50 [3]: 4.95
- inhibition [4]: inactive
- pIC50 [9]: 4.61
- pIC50 [10]: 4.68
Compound: O=C(O)CN1C(=O)/C(=C/c2cn(-c3ccccc3)nc2-c2ccc3ccccc3c2)SC1=S

- pIC50 [1]: 4.92
Compound: O=C(O)CN1C(=O)/C(=C/c2cn(-c3ccccc3)nc2-c2cccc(Br)c2)SC1=S

- pIC50 [1]: 5.68
Compound: O=C(O)[C@@H](Cc1ccccc1)N1C(=O)/C(=C/c2cn(-c3ccccc3)nc2-c2ccc(Cl)cc2)SC1=S

- pIC50 [1]: 5.15
Compound: COc1ccc(-c2nn(-c3ccccc3)cc2/C=C2\SC(=S)N([C@H](Cc3ccccc3)C(=O)O)C2=O)cc1

- pIC50 [1]: 5.45
- Ratio IC50 (Homo sapiens): 2 to 9
- pIC50 [2]: 4.90
- pIC50 [3]: 4.86
- inhibition [4]: inactive
- pIC50 [9]: 4.77
- pIC50 [10]: 4.78
Compound: O=C(O)[C@@H](Cc1ccccc1)N1C(=O)/C(=C/c2cn(-c3ccccc3)nc2-c2ccc(Cl)cc2Cl)SC1=S

- pIC50 [1]: 4.61
Compound: COc1ccccc1-c1nn(-c2ccccc2)cc1/C=C1\SC(=S)N(CC(=O)O)C1=O

- pIC50 [1]: 5.73
Compound: O=C(O)CCCCCN1C(=O)/C(=C/c2cn(-c3ccccc3)nc2-c2ccc(Cl)cc2)SC1=S

- pIC50 [1]: 5.18
Compound: O=C(O)CCN1C(=O)/C(=C/c2cn(-c3ccccc3)nc2-c2ccc(Cl)cc2)SC1=S

- pIC50 [1]: 5.03
Compound: O=C(O)CN1C(=O)/C(=C/c2cn(-c3ccccc3)nc2-c2ccc([N+](=O)[O-])cc2)SC1=S

- pIC50 [1]: 5.45
Compound: O=C(O)[C@@H](Cc1ccccc1)N1C(=O)/C(=C/c2cn(-c3ccccc3)nc2-c2ccc([N+](=O)[O-])cc2)SC1=S

- pIC50 [1]: 5.87
- Ratio IC50 (Homo sapiens): 2 to 9
- pIC50 [2]: 5.25
- pIC50 [3]: 4.96
- inhibition [4]: inactive
- inhibition [5]: inactive
- inhibition [6]: inactive
Compound: O=C(O)CCCCCN1C(=O)/C(=C/c2cn(-c3ccccc3)nc2-c2ccc(Cl)cc2Cl)SC1=S

- pIC50 [1]: 6.17
- Ratio IC50 [11]: 2.5
- Ratio IC50 (Homo sapiens): 2 to 9
- TDI [7]: inactive
- pKi [8]: 6.51
- pIC50 [2]: 5.24
- pIC50 [3]: 4.55
- inhibition [4]: inactive
- inhibition [5]: inactive
- inhibition [6]: inactive
Compound: O=C(O)CCCCN1C(=O)/C(=C/c2cn(-c3ccccc3)nc2-c2ccc(Cl)cc2Cl)SC1=S

- pIC50 [1]: 5.20
Compound: O=C(O)[C@@H](Cc1ccccc1)N1C(=O)/C(=C/c2cn(-c3ccccc3)nc2-c2ccccc2)SC1=S

- pIC50 [1]: 5.69
Compound: Cc1ccc(-c2nn(-c3ccccc3)cc2/C=C2\SC(=S)N([C@H](Cc3ccccc3)C(=O)O)C2=O)cc1

- pIC50 [1]: 4.88
Compound: O=C(O)CN1C(=O)/C(=C/c2cn(-c3ccccc3)nc2-c2cccc(Cl)c2)SC1=S

- pIC50 [1]: 4.85
Compound: O=C(O)CN1C(=O)/C(=C/c2cn(-c3ccccc3)nc2-c2ccc(Br)cc2)SC1=S

- pIC50 [1]: 4.83
Compound: Cc1ccc(-c2nn(-c3ccccc3)cc2/C=C2\SC(=S)N(CC(=O)O)C2=O)cc1

- pIC50 [1]: 5.44
- Ratio IC50 (Homo sapiens): 2 to 9
- pIC50 [2]: 5.04
- pIC50 [3]: 4.86
- inhibition [4]: inactive
- inhibition [5]: inactive
- inhibition [6]: inactive
Compound: O=C(O)CCCN1C(=O)/C(=C/c2cn(-c3ccccc3)nc2-c2ccc(Cl)cc2Cl)SC1=S
